“And” between values parts separate entries of the source, which are not always exact repeats. Identical values can stand only once. Counter-ions that a name gives are not always drawn. Like-named read-outs stand apart in the source and are kept apart here.
Columns and labels:
[1] = test system: α3β4 and α4β2 AChRs; settings: 20 μM; ref Glick et al., 2002a; cited from earlier work
[2] = target: hα4β2 AChR (Homo sapiens, UniProt P17787+P43681); type: cell-based; settings: for hα4β2/hα3β4 IC50 ratio (selectivity): ratio using hα3β4 data of Arias et al., 2015; for IC50: read-out: IC50 (inhibitory potency)
hα4β2 AChR, sequence (P17787 26-502): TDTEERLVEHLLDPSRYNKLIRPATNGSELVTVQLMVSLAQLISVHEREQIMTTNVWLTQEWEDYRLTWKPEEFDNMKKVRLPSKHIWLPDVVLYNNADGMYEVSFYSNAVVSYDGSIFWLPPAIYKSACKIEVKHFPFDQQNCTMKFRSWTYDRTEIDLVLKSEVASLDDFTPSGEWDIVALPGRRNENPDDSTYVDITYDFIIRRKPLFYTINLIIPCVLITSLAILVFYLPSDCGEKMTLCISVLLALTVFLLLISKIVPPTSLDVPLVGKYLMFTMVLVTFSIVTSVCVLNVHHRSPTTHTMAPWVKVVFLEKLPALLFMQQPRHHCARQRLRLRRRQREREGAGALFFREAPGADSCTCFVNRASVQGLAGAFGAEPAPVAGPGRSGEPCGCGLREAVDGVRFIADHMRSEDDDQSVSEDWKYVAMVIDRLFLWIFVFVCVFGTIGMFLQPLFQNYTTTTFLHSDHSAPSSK
hα4β2 AChR, sequence (P43681 29-627): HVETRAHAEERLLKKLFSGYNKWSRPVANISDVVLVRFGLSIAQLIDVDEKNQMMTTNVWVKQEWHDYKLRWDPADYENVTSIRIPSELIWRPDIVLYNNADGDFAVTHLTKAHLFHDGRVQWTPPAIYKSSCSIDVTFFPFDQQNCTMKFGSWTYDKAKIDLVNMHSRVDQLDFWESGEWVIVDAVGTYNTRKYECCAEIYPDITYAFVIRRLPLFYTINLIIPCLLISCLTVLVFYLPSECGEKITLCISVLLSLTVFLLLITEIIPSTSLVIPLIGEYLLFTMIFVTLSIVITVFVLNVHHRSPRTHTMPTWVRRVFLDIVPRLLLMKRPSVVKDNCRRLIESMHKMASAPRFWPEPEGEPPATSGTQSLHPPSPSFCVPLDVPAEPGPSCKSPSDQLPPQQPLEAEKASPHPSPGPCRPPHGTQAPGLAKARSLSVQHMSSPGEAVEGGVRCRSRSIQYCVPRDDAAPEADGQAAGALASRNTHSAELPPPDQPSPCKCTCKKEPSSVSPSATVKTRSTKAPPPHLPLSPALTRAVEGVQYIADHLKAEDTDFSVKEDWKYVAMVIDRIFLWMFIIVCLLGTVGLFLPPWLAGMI

[3] = target: hα7 AChR (Homo sapiens, UniProt P36544); type: cell-based; settings: for hα7/hα3β4 IC50 ratio (selectivity): ratio using hα3β4 data of Arias et al., 2015
hα7 AChR, sequence (P36544 23-502): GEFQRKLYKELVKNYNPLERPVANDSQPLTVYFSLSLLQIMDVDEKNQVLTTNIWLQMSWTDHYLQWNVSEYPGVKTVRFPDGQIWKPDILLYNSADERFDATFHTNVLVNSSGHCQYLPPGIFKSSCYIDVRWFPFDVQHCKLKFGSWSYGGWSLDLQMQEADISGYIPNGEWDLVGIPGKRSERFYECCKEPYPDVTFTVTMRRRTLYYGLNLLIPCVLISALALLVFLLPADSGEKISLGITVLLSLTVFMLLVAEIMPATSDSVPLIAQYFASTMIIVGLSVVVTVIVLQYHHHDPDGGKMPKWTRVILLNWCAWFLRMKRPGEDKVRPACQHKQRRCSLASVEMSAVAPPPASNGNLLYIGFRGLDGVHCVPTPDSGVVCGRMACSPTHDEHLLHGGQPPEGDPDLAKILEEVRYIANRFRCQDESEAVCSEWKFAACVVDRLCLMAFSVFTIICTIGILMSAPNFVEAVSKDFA

[4] = test system: MHb (VI) neurons (endogenous α3β4* AChRs); test: Patch-clamp recording of ACh-evoked currents from MHb; type: cell-based, mouse; settings: for Reversibility of inhibition of ACh-evoked currents after washing: 180 μM, washing 13 min ((±)-18-MC) or 10 min ((+)-catharanthine); for IC50: read-out: IC50 (inhibitory potency on ACh-evoked currents), 100 μM ACh puffs, MHb (VI) neurons, single exponential fit
Method in brief: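 Male C57BL/6J mice, 8–24 weeks. Coronal 250 μm slices through the medial habenula, recovered in oxygenated solution at 33 °C for 12 min. Neurons visualised by IR/DIC. Internal solution contained 2 mM QX-314. ACh (100 μM) puffed for 250 ms at 12 psi, with 1 μM atropine in the superfusate. Test compound at 0.07–180 μM; peak amplitudes measured before and after washout. Nonlinear least-squares fit gave IC50.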

[5] = test system: hα3β4 AChR; settings: read-out: IC50 at hα3β4 AChRs; HEK293-hα3β4 cells; ref Arias et al., 2015; cited from earlier work
[6] = ref Zhang et al., 2002; Maissonneuve and Glick, 2003; cited from earlier work
[7] = test system: α1β1γδ AChR; test: Selectivity for hα3β4 over α1β1γδ AChRs; type: cell-based, human; settings: ref Arias et al., 2011
[8] = target: hα3β4 AChR ([3H]ibogaine sites) (Homo sapiens, UniProt P30926+P32297); test: [3H]ibogaine competition binding to hα3β4 AChR membranes from HEK293-hα3β4 cells
hα3β4 AChR ([3H]ibogaine sites), sequence (P32297 32-505): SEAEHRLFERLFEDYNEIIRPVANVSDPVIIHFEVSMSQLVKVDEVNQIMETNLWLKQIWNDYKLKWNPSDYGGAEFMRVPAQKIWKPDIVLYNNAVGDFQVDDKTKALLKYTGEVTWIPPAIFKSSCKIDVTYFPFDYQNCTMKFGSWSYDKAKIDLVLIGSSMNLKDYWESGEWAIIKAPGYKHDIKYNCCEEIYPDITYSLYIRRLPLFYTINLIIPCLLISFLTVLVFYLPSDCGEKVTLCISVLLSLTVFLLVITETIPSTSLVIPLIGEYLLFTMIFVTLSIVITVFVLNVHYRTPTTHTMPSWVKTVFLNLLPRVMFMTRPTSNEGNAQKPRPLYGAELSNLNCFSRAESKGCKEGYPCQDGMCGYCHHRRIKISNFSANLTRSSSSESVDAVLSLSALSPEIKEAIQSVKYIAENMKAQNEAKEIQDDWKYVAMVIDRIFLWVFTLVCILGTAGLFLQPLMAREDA
hα3β4 AChR ([3H]ibogaine sites), sequence (P30926 22-498): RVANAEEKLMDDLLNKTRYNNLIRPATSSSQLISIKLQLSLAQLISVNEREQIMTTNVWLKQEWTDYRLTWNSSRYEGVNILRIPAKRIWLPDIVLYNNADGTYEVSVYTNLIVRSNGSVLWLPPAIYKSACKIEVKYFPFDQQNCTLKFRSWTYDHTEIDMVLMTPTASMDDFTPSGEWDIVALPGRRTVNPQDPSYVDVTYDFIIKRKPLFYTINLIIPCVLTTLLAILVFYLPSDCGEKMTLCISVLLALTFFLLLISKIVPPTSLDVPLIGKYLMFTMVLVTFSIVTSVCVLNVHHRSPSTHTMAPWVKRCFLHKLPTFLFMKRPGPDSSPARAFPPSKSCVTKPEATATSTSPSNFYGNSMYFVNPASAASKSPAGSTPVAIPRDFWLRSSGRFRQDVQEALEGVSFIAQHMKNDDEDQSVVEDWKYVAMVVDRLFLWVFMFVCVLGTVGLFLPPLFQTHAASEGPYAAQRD

[9] = hα7, inhibition of 1.0 μM (±)-epibatidine-induced Ca2+ influx

## 12-methoxyibogamine [(−)-ibogaine]
[1]
  AChR subtypes inhibited in voltage-clamp recordings: inhibits both α3β4 and α4β2 subtypes

## CNCC[C@H]1CC2CN3CCc4c([nH]c5ccccc45)[C@](C(=O)OC)(C2)[C@H]13 (racemic) [(±)-18-MAC, (±)-18-Methylaminocoronaridine]
[2]
  nH (Hill coefficient): 1.40 ± 0.14
  hα4β2/hα3β4 IC50 ratio (selectivity): 7.9 x-fold
  IC50: 20.7 ± 3 µM
[3]; GH3-hα7 cells, 5 min pre-incubation, 1.0 μM (±)-epibatidine
  IC50 (inhibitory potency): No effect

## COCCC1CC2CN3CCc4c([nH]c5ccccc45)C(C(=O)OC)(C2)C13.Cl (racemic) [(±)-18-MC, (±)-18-Methoxycoronaridine hydrochloride]
[4]
  Reversibility of inhibition of ACh-evoked currents after washing: reversible inhibition
  IC50: 28 ± 6 µM
[2]
  nH (Hill coefficient): 1.85 ± 0.17
  hα4β2/hα3β4 IC50 ratio (selectivity): 4 x-fold and 4.3 x-fold
[5]
  IC50: 1.47 ± 0.21 µM
[6]
  half-life (metabolism to 18-HC): ~1.67 h
[3]; [9]
  nH (Hill coefficient): 2.21 ± 0.50
[3]
  hα7/hα3β4 IC50 ratio (selectivity): 23.6 x-fold

## Clc1ccc(C2CC3CCC2N3)cn1 (racemic) [(±)-epibatidine, (±)-Epibatidine, reference compound]
[3]; read-out: EC50 (activation potency), agonist-induced Ca2+ influx, GH3-hα7 cells, n = 25
  EC50: 0.026 ± 0.004 µM

## CCC1=C[C@@H]2CN3CCc4c([nH]c5ccccc45)[C@@](C(=O)OC)(C2)[C@@H]13 [(+)-Catharanthine, (+)-3,4-didehydrocoronaridine]
[4]
  Reversibility of inhibition of ACh-evoked currents after washing: reversible inhibition
  IC50: 27 ± 4 µM
[2]
  nH (Hill coefficient): 1.48 ± 0.25
  hα4β2/hα3β4 IC50 ratio (selectivity): 18.5 x-fold
[2]; listed as (+)-catharanthine
  hα4β2/hα3β4 IC50 ratio (selectivity): 18 x-fold
[5]
  IC50: 0.68 ± 0.1 µM
[3]; [9]
  nH (Hill coefficient): 1.43 ± 0.20
[3]
  hα7/hα3β4 IC50 ratio (selectivity): 32.0 x-fold
[3]; listed as (+)-catharanthine
  hα7/hα3β4 IC50 ratio (selectivity): 32 x-fold
[7]
  Selectivity for hα3β4 over α1β1γδ AChRs: 29 fold

## CC(NC(C)(C)C)C(=O)c1cccc(Cl)c1 (stereo not shown) [bupropion, bupropion hydrochloride]
[8]; desensitized state [in the presence of (−)-nicotine]
  nH (Hill coefficient): 0.75 ± 0.08
[8]; resting state [no agonist]
  nH (Hill coefficient): 0.72 ± 0.05

## (±)-18-hydroxycoronaridine [(±)-18-HC]
[2]
  nH (Hill coefficient): 1.27 ± 0.06
  hα4β2/hα3β4 IC50 ratio (selectivity): 8.8 x-fold
  IC50: 24.8 ± 1.2 µM
[3]
  nH (Hill coefficient): 1.64 ± 0.20
  hα7/hα3β4 IC50 ratio (selectivity): 26.1 x-fold

From paper PMC5903430 (The international journal of biochemistry & cell biology, 2017)
